The source of these data is ChEMBL document CHEMBL1136025, “Inhibition of ADP-triggered blood platelet aggregation by diadenosine polyphosphate analogues” (Bioorg Med Chem Lett, 2002).

Molecules are shown by their SMILES.

For the assay, the species on record is Homo sapiens. Briefly: The inhibitory concentration for the inhibition of ADP-Triggered Blood Platelet Aggregation. It is filed as functional. Put shortly: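 Human citrated PRP from unmedicated healthy donors (200g, 10 min, rt spin); PPP from 1000g, 20 min. Serial dilutions in phosphate buffer pH 7.4 preincubated with PRP 30 min at rt, then ADP added. Aggregation followed 10 min at 37 °C, absorbance 595 nm every 30 s with shaking; buffer and PPP-only controls; AMP as positive control.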
Usually IC50 stands for the concentration that gives 50% inhibition. Low readings indicate greater potency, high ones weaker potency. The compound `Nc1ncnc2c1ncn2[C@@H]1O[C@H](COP(O)(=S)OCC(OP(O)(O)=S)OP(O)(=S)OC[C@H]2O[C@@H](n3cnc4c(N)ncnc43)[C@H](O)[C@@H]2O)[C@@H](O)[C@H]1O` (stereo partly specified) registered an IC50 above 160 µM.

For `Nc1ncnc2c1ncn2[C@@H]1O[C@H](COP(O)(=S)OCP(=O)(O)COP(O)(O)=S)[C@@H](O)[C@H]1O` (stereo partly specified), the half-inhibitory concentration (IC50) came to 13 µM.

Take `Nc1ncnc2c1ncn2[C@@H]1O[C@H](COP(O)(=S)OC(C(=O)O)C(OP(O)(=S)OC[C@H]2O[C@@H](n3cnc4c(N)ncnc43)[C@H](O)[C@@H]2O)C(=O)O)[C@@H](O)[C@H]1O` (stereo partly specified): the IC50 was 75 µM.

The compound `Nc1ncnc2c1ncn2[C@@H]1O[C@H](COP(=S)(S)OCP(=O)(O)COP(=S)(S)OC[C@H]2O[C@@H](n3cnc4c(N)ncnc43)[C@H](O)[C@@H]2O)[C@@H](O)[C@H]1O` (stereo partly specified) had an IC50 of 10 µM.

The compound `Nc1ncnc2c1ncn2[C@@H]1O[C@H](COP(O)(=S)OCP(=O)(O)COP(O)(=S)OC[C@H]2O[C@@H](n3cnc4c(N)ncnc43)[C@H](O)[C@@H]2O)[C@@H](O)[C@H]1O` (stereo partly specified) came in with an IC50 of 40 µM.

The compound `Nc1ncnc2c1ncn2[C@@H]1O[C@H](COP(=O)(O)OCP(=O)(O)COP(=O)(O)OC[C@H]2O[C@@H](n3cnc4c(N)ncnc43)[C@H](O)[C@@H]2O)[C@@H](O)[C@H]1O` had an IC50 of 80 µM.
